Data published in PubChem BioAssay.
Results filed as inconclusive are left out.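 Rule for the calls, unless noted: active = growth inhibition above 25% in both replicates, a cutoff set 3 SD above the mean; inconclusive = above 25% in only one replicate; inactive = the rest.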

Experiments:
[1] = OD615 S. cerevisiae growth inhibition, permissive medium, pilot counter-assay, permissive growth control for S. cerevisiae lifespan shortening project (AID 705); conditions: OD615, 24 h, at 10 µM, active compounds read high
Procedure, shortened: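 System – S. cerevisiae with engineered DeaD lifespan system · Buffer or medium – SC raffinose/galactose permissive medium · Schedule – cells pre-grown 4 h, then 24 h compound exposure, 30 °C humidified · Technique – culture turbidity as optical density at 615 nm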

[2] = Restrictive medium S. cerevisiae growth inhibition, OD615, pilot screen of yeast lifespan reduction project, restrictive growth control (AID 706;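 active = growth inhibition above a set limit, 3 SD over mean compound inhibition, in both replicates, cut at about 43% in these data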;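 note: modified DeaD lifespan yeast strain shifted to restrictive glucose medium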); conditions: OD615, 48 h, at 10 µM, active compounds read high
Procedure, shortened: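 Material: engineered S. cerevisiae DeaD strain / Medium: glucose-based CSMM-D restrictive medium / Compound: single dose of 10 µM compound final, 0.25% DMSO / Timing: 4 h pre-incubation, 48 h exposure at 30 °C / Technique: OD615 absorbance reading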

[3] = viability gain of MRP-1-high H69AR cells under doxorubicin, pilot screen, MRP-1 activator project, CellTiter-Glo, duplicate (AID 807;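 active = viability increase at or above a cutoff of the median across tested compounds plus 3 SD, cut at about 8.5% in these data, passing the limit was not always enough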;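 note: compound pretreatment 18-22 h then 72 h combined with doxorubicin; 0% = doxorubicin alone and 100% = vehicle without doxorubicin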); conditions: H69AR viability with doxorubicin, CellTiter-Glo luminescence; at 10 µM; active compounds read high
[4] = growth suppression of beta-catenin knockout HCT116, pilot screen, human colon tumor cells (AID 823;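 active = cell viability at or below a set limit in both duplicate runs, the limit being the all-compound median minus 4 SD, cut at about 23% in these data, passing the limit was not always enough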;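 note: 0% = wells killed by 20 µM Hyamine and 100% = untreated DMSO cell wells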); conditions: CellTiter-Glo, 60 h, at 10 µM, active compounds read low
[5] = growth suppression of PTEN-deleted HCT116, pilot screen, cell-based, HCT116 clonal line, CellTiter-Glo (AID 824;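 active = viability at or below 27.92% in each of two runs, the all-compound median minus 4 SD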;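 note: 0% = 20 µM Hyamine control and 100% = vehicle cell control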); conditions: 60 h, at 10 µM, active compounds read low
[6] = inhibitors of the yeast RAM network, pilot screen, dse1pr::URA3 reporter, 5-FOA selection (AID 869;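 active = inhibition over a set limit, the all-compound mean plus 3 SD, in both replicate runs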;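 note: 0% = DMSO wells with no growth and 100% = 10 µM 1-NA-PP1 with full growth; RAM network block rescues cells from 5-FOA so hits raise OD615 growth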); conditions: S. cerevisiae dse1pr::URA3 5-FOA growth, OD615, 2 d; at 10 µM; active compounds read high; strain carries analog-sensitive mutant Cbk1 kinase
[7] = RAM signaling pathway blockade in yeast – S. cerevisiae, Pdr1DBD-CYC8 efflux-inhibited sensitized strain, primary screen (AID 1298;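 active = RAM network inhibition above 8.4% in each of two replicates, 3 SD over the compound average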;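 note: 0% = DMSO untreated cells without growth and 100% = 10 µM 1-NA-PP1 full growth; higher means more yeast growth rescued from 5-FOA killing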); conditions: S. cerevisiae cbk1-as DSE1-URA3 strain, 5-FOA growth OD615, 2 d; at 50 µM; active compounds read high

Cc1cccc(-n2c(Cc3cc(=O)[nH]c(=O)[nH]3)nnc2SCC(=O)NCC2CCCO2)c1 (stereo not given)
inactive: growth inhibition [1] -2.17% | growth inhibition [2] -13.5% | viability increase [3] -2.52% | viability [4] 93.5% | viability [5] 92.3% | inhibition [6] 0.535% | RAM network inhibition [7] -1.56%

CC(C)n1c(SCCCc2ccccc2)nc2c1c(=O)[nH]c(=O)n2C
inactive: growth inhibition [1] -6.04% | growth inhibition [2] 4.52% | viability increase [3] -0.9% | viability [4] 92.2% | viability [5] 87.5% | inhibition [6] 1.95% | RAM network inhibition [7] 8.85%

CCC1(C(=O)O)NC(c2cccc(OC)c2O)C2C(=O)N(c3ccccc3)C(=O)C21 (stereo not given)
inactive: growth inhibition [1] -6.47% | growth inhibition [2] 1.83% | viability increase [3] -2.33% | viability [4] 102% | viability [5] 93.8% | inhibition [6] 3.62% | RAM network inhibition [7] 1.14%

CCOC(=O)c1ccc(NC(=O)CSc2nnc(Cn3c(=O)sc4ccccc43)n2C)cc1
inactive: growth inhibition [1] -8.11% | growth inhibition [2] 12% | viability increase [3] -2.6% | viability [4] 94.1% | viability [5] 88.5% | inhibition [6] 0.665% | RAM network inhibition [7] 3.59%

CCOC(=O)N1CCN(CC(=O)Nc2cc(OCC)ccc2OCC)CC1
inactive: growth inhibition [1] -8.3% | growth inhibition [2] -19.7% | viability increase [3] -6.22% | viability [4] 91.2% | viability [5] 93.8% | inhibition [6] 2.08% | RAM network inhibition [7] 7.52%

Cc1ccc(CC(=O)N2CCC(c3nc4c(nnn4Cc4ccccc4)c(=O)[nH]3)CC2)cc1
inactive: growth inhibition [1] -10.5% | growth inhibition [2] -7.38% | viability increase [3] -1.07% | viability [4] 76.9% | viability [5] 78.9% | inhibition [6] 0.71% | RAM network inhibition [7] 3%

COC(=O)C1C(=O)C=C(N2CCOCC2)CC1(C)C (stereo not given)
inactive: growth inhibition [1] -10.6% | growth inhibition [2] -10.2% | viability increase [3] -0.72% | viability [4] 96.4% | viability [5] 105% | inhibition [6] 0.685% | RAM network inhibition [7] 1.92%

O=C(CSc1nc2ccccc2[nH]1)Nc1ccc(F)cc1
inactive: growth inhibition [1] 3.95% | growth inhibition [2] 11.3% | viability increase [3] 0.83% | viability [4] 97.7% | viability [5] 90.2% | inhibition [6] 0.255% | RAM network inhibition [7] 5.07%

Cc1[nH]nc2c1C(c1ccccc1F)NC2=O (stereo not given)
inactive: growth inhibition [1] -0.665% | growth inhibition [2] -2.84% | viability increase [3] -1.22% | viability [4] 106% | viability [5] 97.9% | inhibition [6] 2.04% | RAM network inhibition [7] -0.67%

CCCc1cc(C(=O)N(C2CCCCC2)C2CCCCC2)no1
inactive: growth inhibition [1] 4.36% | growth inhibition [2] 14.7% | viability increase [3] -5.51% | viability [4] 74.5% | viability [5] 80.8% | inhibition [6] 1.57% | RAM network inhibition [7] 6.03%

Cn1c2ccccc2c2c(C(=O)O)cn(C3CCCC3)c(=O)c21
inactive: growth inhibition [1] 3.4% | growth inhibition [2] 1.83% | viability increase [3] -3.21% | viability [4] 91.4% | viability [5] 91.7% | inhibition [6] 1.46% | RAM network inhibition [7] 4.9%

O=C(Cn1c(=O)oc2ccccc21)N1CCN(c2ccc(N3CCOCC3)nn2)CC1
inactive: growth inhibition [1] -0.78% | growth inhibition [2] -14% | viability increase [3] -2.65% | viability [4] 101% | viability [5] 101% | inhibition [6] 1.31% | RAM network inhibition [7] 2.63%

O=C1CC(c2ccccc2)CC(O)=C1C=NCCN1CCNCC1 (stereo not given)
inactive: growth inhibition [1] -21.5% | growth inhibition [2] -14.2% | viability increase [3] 1.22% | viability [4] 99.2% | viability [5] 98.1% | inhibition [6] -0.42% | RAM network inhibition [7] -1.05%

CC1(C)CC(=O)N(c2ccccc2)C1(C)O (stereo not given)
inactive: growth inhibition [1] -8.08% | growth inhibition [2] -4.3% | viability increase [3] 0.17% | viability [4] 93.7% | viability [5] 104% | inhibition [6] 0.395% | RAM network inhibition [7] 1.53%

O=C1C2CCCN2C(c2ccc(Br)cc2)N1c1ccc(F)cc1 (stereo not given)
inactive: growth inhibition [1] -4.66% | growth inhibition [2] -3.76% | viability increase [3] -3.07% | viability [4] 94.2% | viability [5] 90% | inhibition [6] 2.89% | RAM network inhibition [7] 9.1%

Cc1ccc(C)c(SCC(=O)OCC(=O)c2ccco2)c1
inactive: growth inhibition [1] -21.2% | growth inhibition [2] -14.6% | viability increase [3] -3.35% | viability [4] 88.9% | viability [5] 91.6% | inhibition [6] 0.705% | RAM network inhibition [7] 2.26%

Cc1cccc(OCc2nnc(SCC(=O)Nc3ccc(C)c(C)c3)o2)c1
inactive: growth inhibition [1] -5.54% | growth inhibition [2] 1.43% | viability increase [3] -2.67% | viability [4] 102% | viability [5] 94.2% | inhibition [6] 4.2% | RAM network inhibition [7] 1.73%

Cc1ccccc1-n1nc2c(c1NC(=O)COc1ccc(Cl)cc1)CS(=O)C2 (stereo not given)
inactive: growth inhibition [1] -5.57% | growth inhibition [2] -3.5% | viability increase [3] 0.22% | viability [4] 98.3% | viability [5] 92.6% | inhibition [6] 1.46% | RAM network inhibition [7] 1.42%

O=C(O)C1C2C=CC3(CN(Cc4ccco4)C(=O)C13)O2 (stereo not given)
inactive: growth inhibition [1] -11.7% | growth inhibition [2] 4.86% | viability increase [3] -0.96% | viability [4] 112% | viability [5] 95.6% | inhibition [6] 0.815% | RAM network inhibition [7] -0.52%

CCOC(=O)c1sc(NC(C)=O)cc1C
inactive: growth inhibition [1] -1.26% | growth inhibition [2] 4.88% | viability increase [3] 0.69% | viability [4] 115% | viability [5] 96% | inhibition [6] 0.47% | RAM network inhibition [7] 1.02%

COc1ccc(C2N(c3cccc(Cl)c3)C(=O)C3CCCN32)cc1 (stereo not given)
inactive: growth inhibition [1] 6.5% | growth inhibition [2] 6.72% | viability increase [3] -2.85% | viability [4] 102% | viability [5] 98.1% | inhibition [6] 0.115% | RAM network inhibition [7] -1.65%

Clc1ccc(Sc2oc(/C=N/n3cnnc3)cc2Br)cc1
inactive: growth inhibition [1] -0.475% | growth inhibition [2] 22.4% | viability increase [3] -8.12% | viability [4] 27.6% | viability [5] 50.5% | inhibition [6] 0.36% | RAM network inhibition [7] 1.69%

CCN1CCN(CC(=O)Nc2ccccc2)C(=O)C1=O
inactive: growth inhibition [1] -2.23% | growth inhibition [2] 9.12% | viability increase [3] 0.2% | viability [4] 103% | viability [5] 107% | inhibition [6] 1.19% | RAM network inhibition [7] -0.21%

CCC(C)NC(=O)C1CN(S(=O)(=O)c2ccccc2)CCN1S(=O)(=O)c1ccccc1 (stereo not given)
inactive: growth inhibition [1] 10.9% | growth inhibition [2] -6.21% | viability increase [3] -2.53% | viability [4] 97.3% | viability [5] 92.9% | inhibition [6] 0.14% | RAM network inhibition [7] 0.57%

CCc1nnc(NC(=O)C2Cc3ccccc3C(=O)O2)s1 (stereo not given)
inactive: growth inhibition [1] -13.9% | growth inhibition [2] -14.9% | viability increase [3] 1.66% | viability [4] 102% | viability [5] 104% | inhibition [6] 1.32% | RAM network inhibition [7] 5.85%

Cc1nc2cc(-c3cccc(F)c3)nn2c(C)c1CCC(=O)NC(C)CCc1ccco1 (stereo not given)
inactive: growth inhibition [1] -10.1% | growth inhibition [2] -2.46% | viability increase [3] -1.36% | viability [4] 69.7% | viability [5] 72.6% | inhibition [6] 0.955% | RAM network inhibition [7] 3.16%

COc1cc(S(=O)(=O)N2CCN(Cc3ccc4c(c3)OCO4)CC2)c(C)cc1C
inactive: growth inhibition [1] -4.19% | growth inhibition [2] -11.6% | viability increase [3] -4.77% | viability [4] 57.5% | viability [5] 71.1% | inhibition [6] 2.5% | RAM network inhibition [7] 5.84%

CCOC(=O)c1c(C)n(C)c2ccc(OCC(O)CN(CC)CC)cc12 (stereo not given)
inactive: growth inhibition [1] -9.63% | growth inhibition [2] -1.99% | viability increase [3] -4.23% | viability [4] 77.6% | viability [5] 81.5% | inhibition [6] 1.71% | RAM network inhibition [7] -0.57%

CCn1c(C2CC(=O)N(c3ccc(C)c(C)c3)C2)nc2ccccc21 (stereo not given)
inactive: growth inhibition [1] -6.54% | growth inhibition [2] 1.06% | viability increase [3] -3.09% | viability [4] 86.7% | viability [5] 89.9% | inhibition [6] -0.35% | RAM network inhibition [7] 0.57%

O=C(Cn1cc2c(n1)CCCCC2)NC1CCN(Cc2ccccc2)CC1
inactive: growth inhibition [1] -6.81% | growth inhibition [2] 2.45% | viability increase [3] -1.57% | viability [4] 86.5% | viability [5] 83.4% | inhibition [6] 2.21% | RAM network inhibition [7] 7.63%

O=C(CCCN1C(=O)c2ccccc2C1=O)Nc1ccccc1C(=O)N1CCOCC1
inactive: growth inhibition [1] -5.06% | growth inhibition [2] 2.61% | viability increase [3] 0.44% | viability [4] 102% | viability [5] 103% | inhibition [6] 0.11% | RAM network inhibition [7] 3.36%

CSCCC1(C(=O)O)NC(c2ccccc2O)C2C(=O)N(C(C)C)C(=O)C21 (stereo not given)
inactive: growth inhibition [1] 2.37% | growth inhibition [2] 11.6% | viability increase [3] -1.09% | viability [4] 102% | viability [5] 94.7% | inhibition [6] 0.875% | RAM network inhibition [7] 3.49%

O=S(=O)(NC1CCCCC1NCc1ccco1)c1ccccc1 (stereo not given)
inactive: growth inhibition [1] -9.75% | growth inhibition [2] -2.12% | viability increase [3] -4.92% | viability [4] 98% | viability [5] 92.6% | inhibition [6] 1.82% | RAM network inhibition [7] 6.55%

CCOC(=O)c1sc(NC(=O)c2ccco2)nc1-c1ccccc1
inactive: growth inhibition [1] -1.62% | growth inhibition [2] -1.76% | viability increase [3] -2.38% | viability [4] 105% | viability [5] 95.5% | inhibition [6] 4.44% | RAM network inhibition [7] 4.08%

O=C(c1cnn2ccccc12)N1CCc2ccccc21
inactive: growth inhibition [1] 0.67% | growth inhibition [2] -5.48% | viability increase [3] -2.13% | viability [4] 97.9% | viability [5] 91.9% | inhibition [6] 1.33% | RAM network inhibition [7] 1.54%
